Calls of active or inactive are those of the source. The rule behind the calls is not given here.
How the values were obtained:
[1] = Agonist activity at rat mGlu4 R258Q/D262/R263 mutant
[2] = Agonist activity at rat mGlu4 loop beta-10-alpha7 region
[3] = Agonist activity at rat mGlu7 S237A mutant
[4] = target: Metabotropic glutamate receptor 4 (Rattus norvegicus, UniProt P31423); assay: Agonist activity against wild type rat mGlu4; assay type: functional
[5] = target: Metabotropic glutamate receptor 7 (Rattus norvegicus, UniProt P35400, Q258A); assay: Agonist activity at rat mGlu7 Q258A mutant
[6] = Agonist activity at rat mGlu7 K233D mutant
[7] = target: Metabotropic glutamate receptor 7 (Rattus norvegicus, UniProt P35400, N74A); assay: Agonist activity at rat mGlu7 N74A mutant
Sequence of Metabotropic glutamate receptor 7 (Rattus norvegicus, UniProt P35400, N74A) (P35400 35-915 N74A limits assumed): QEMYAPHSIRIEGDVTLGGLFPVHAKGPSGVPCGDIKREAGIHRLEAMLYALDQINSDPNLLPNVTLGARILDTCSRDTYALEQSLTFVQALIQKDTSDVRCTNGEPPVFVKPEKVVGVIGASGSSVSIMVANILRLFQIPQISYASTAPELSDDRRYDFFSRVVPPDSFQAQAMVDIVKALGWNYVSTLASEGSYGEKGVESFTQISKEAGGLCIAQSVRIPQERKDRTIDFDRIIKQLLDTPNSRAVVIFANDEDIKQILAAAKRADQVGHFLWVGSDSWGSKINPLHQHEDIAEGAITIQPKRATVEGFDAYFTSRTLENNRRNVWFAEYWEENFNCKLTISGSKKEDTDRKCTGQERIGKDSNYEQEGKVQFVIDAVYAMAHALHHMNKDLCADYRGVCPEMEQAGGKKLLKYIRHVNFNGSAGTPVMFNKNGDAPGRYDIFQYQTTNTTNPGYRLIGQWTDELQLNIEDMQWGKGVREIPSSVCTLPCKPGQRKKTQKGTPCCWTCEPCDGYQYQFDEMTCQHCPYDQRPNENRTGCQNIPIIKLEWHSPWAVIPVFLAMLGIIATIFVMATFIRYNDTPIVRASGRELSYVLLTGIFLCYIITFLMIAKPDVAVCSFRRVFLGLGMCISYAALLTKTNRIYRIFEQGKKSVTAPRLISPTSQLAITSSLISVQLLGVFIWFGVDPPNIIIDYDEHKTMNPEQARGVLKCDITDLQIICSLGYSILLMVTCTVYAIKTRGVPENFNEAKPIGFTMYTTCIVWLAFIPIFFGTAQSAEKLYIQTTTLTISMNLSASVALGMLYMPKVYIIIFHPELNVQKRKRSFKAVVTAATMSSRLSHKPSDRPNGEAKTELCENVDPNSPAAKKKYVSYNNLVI

[8] = target: T1, Metabotropic glutamate receptor 7 (Rattus norvegicus, UniProt P35400); assay: Antagonist activity against LSP4-202-induced rat mGlu7 activation transfected in HEK293 cells co-transfected with chimeric Gqi9 assessed as decrease in LSP4-202 potency by measuring LSP4-202 pEC50 incubated for 24 hrs by IP-one HTRF assay; assay type: functional, cell-based
T1 sequence (P35400 whole entry): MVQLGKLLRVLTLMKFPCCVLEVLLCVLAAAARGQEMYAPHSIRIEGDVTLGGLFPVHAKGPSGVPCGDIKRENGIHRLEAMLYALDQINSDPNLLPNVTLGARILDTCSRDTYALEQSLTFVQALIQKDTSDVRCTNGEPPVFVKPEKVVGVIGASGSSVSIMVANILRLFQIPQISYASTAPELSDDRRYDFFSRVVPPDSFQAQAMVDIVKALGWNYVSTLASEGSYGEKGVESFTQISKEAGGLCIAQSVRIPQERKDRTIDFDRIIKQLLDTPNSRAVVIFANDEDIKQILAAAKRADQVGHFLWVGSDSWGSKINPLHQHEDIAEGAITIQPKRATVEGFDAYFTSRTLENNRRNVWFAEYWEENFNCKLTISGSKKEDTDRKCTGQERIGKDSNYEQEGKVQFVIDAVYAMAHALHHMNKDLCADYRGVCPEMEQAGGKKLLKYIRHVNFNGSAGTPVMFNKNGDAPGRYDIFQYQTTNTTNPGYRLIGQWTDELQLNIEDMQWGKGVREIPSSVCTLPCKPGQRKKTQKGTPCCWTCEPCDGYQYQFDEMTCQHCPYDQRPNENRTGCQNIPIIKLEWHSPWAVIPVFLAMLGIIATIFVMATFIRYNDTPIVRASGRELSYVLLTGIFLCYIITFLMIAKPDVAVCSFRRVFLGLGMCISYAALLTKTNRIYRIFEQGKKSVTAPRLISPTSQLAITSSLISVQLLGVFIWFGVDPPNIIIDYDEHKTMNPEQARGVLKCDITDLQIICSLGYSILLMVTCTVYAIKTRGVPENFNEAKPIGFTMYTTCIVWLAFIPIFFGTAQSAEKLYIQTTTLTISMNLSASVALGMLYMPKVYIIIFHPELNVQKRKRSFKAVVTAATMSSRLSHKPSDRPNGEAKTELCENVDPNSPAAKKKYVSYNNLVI
Method in brief: (§1)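 IP-One HTRF IP1 read-out in HEK293 transiently expressing rat mGlu7 plus chimeric Gqα9, 24 h after electroporation. LSP4-2022 concentration-response was tested with derivatives at 30 or 100 µM. Gives pEC50, pEC50/pEC50 control ratio, and max as % of LSP4-2022 maximal effect over basal. Triplicates, n independent experiments; paired t-test.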

[9] = Agonist activity at rat mGlu7 loop beta10-alpha7 region
[10] = Agonist activity at rat mGlu7 K233A mutant
[11] = target: Metabotropic glutamate receptor 7 (Rattus norvegicus, UniProt P35400, K60A); assay: Agonist activity at rat mGlu7 K60A mutant
Sequence of Metabotropic glutamate receptor 7 (Rattus norvegicus, UniProt P35400, K60A) (P35400 35-915 K60A limits assumed): as the sequence (P35400 35-915 N74A limits assumed) above, with K26A, A40N counted along it

[12] = Agonist activity at rat mGlu7 N74K/loop 4 region
[13] = target: Metabotropic glutamate receptor 4 (Rattus norvegicus, UniProt P31423, R60A); assay: Agonist activity against rat mGlu4 R60A mutant
[14] = Agonist activity at rat mGlu7 D314A mutant
[15] = target: Metabotropic glutamate receptor 4 (Rattus norvegicus, UniProt P31423, R258A); assay: Agonist activity at rat mGlu4 R258A mutant
[16] = target: Metabotropic glutamate receptor 7 (Rattus norvegicus, UniProt P35400, N74K); assay: Agonist activity at rat mGlu7 N74K mutant
[17] = target: T1, Metabotropic glutamate receptor 7; assay: Agonist activity at wild type rat mGlu7; assay type: functional
Method in brief: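 HEK293 cells were transiently transfected by electroporation with rat mGlu7 plasmid plus chimeric Gqα9 to couple to phospholipase C. They were grown in DMEM with 10% FBS on polyornithine-coated wells at 150 000 cells/well.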

[18] = target: Metabotropic glutamate receptor 4 (Rattus norvegicus, UniProt P31423, S160D); assay: Agonist activity against rat mGlu4 S160D mutant
[19] = Agonist activity at rat mGlu7 N288A mutant
[20] = target: Metabotropic glutamate receptor 7 (Rattus norvegicus, UniProt P35400, S160A); assay: Agonist activity at rat mGlu7 S160A mutant
[21] = Agonist activity at rat mGlu7 Q258R/D262/R263 mutant
[22] = target: Metabotropic glutamate receptor 4 (Rattus norvegicus, UniProt P31423, S160A); assay: Agonist activity against rat mGlu4 S160A mutant
Sequence of Metabotropic glutamate receptor 4 (Rattus norvegicus, UniProt P31423, S160A) (P31423 33-912 S160A limits assumed): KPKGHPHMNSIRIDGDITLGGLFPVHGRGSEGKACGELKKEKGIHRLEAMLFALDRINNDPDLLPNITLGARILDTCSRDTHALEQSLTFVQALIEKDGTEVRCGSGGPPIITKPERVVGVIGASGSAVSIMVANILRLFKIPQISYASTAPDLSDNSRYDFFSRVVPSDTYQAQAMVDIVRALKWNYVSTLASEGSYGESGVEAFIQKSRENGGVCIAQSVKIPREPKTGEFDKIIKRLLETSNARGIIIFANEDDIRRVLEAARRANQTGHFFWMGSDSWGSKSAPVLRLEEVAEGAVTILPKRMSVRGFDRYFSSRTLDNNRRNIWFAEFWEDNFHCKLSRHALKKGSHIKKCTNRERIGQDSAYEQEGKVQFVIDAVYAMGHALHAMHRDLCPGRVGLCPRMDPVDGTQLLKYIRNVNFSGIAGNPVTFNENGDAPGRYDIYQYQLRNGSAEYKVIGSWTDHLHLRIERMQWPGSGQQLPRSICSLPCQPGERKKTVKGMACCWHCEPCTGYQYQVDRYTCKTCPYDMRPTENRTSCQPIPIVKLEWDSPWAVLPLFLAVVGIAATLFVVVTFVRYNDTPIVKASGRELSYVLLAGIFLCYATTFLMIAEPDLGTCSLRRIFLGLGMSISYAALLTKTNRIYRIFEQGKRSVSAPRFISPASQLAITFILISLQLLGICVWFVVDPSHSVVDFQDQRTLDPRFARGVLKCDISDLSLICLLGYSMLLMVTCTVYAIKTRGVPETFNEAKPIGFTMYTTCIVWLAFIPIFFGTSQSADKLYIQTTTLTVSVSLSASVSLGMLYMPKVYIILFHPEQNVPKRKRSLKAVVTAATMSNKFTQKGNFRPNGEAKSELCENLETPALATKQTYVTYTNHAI

[23] = Agonist activity at rat mGlu7 K233S mutant
[24] = target: Metabotropic glutamate receptor 4 (Rattus norvegicus, UniProt P31423, K74A); assay: Agonist activity against rat mGlu4 K74A mutant
[25] = Agonist activity at rat mGlu7 S229A mutant
[26] = target: Metabotropic glutamate receptor 7 (Rattus norvegicus, UniProt P35400, K60A/S160A); assay: Agonist activity at rat mGlu7 K60A/S160A mutant
[27] = Antagonist activity against LSP4-202-induced rat mGlu7 S229A mutant assessed as decrease in LSP4-202 potency by measuring LSP4-202 pEC50
Rattus norvegicus [28] = organism: Rattus norvegicus; assay: Ratio of pEC50 for antagonist activity against LSP4-202 induced wild type rat mGlu7 assessed as decrease in LSP4-202 potency by measuring LSP4-202 pEC50 at 30 uM to pEC50 for LSP4-202-induced wild type rat mGlu7
[29] = Antagonist activity against LSP4-202-induced rat mGlu7 […] mutant assessed as decrease in LSP4-202 potency by measuring LSP4-202 pEC50 at 30 uM
[30] = target: Metabotropic glutamate receptor 7 (Rattus norvegicus) (UniProt P35400); assay: Antagonist activity against LSP4-202-induced rat mGlu7 activation transfected in HEK293 cells co-transfected with chimeric Gqi9 assessed as decrease in LSP4-202 potency by measuring LSP4-202 maximum efficacy at 30 to 100 uM incubated for 24 hrs by IP-one HTRF assay relative to control; assay type: functional, cell-based; conditions: filed as antagonist, dose 30-100 µM; method in brief: as §1
Sequence of Metabotropic glutamate receptor 7 (Rattus norvegicus) (P35400 whole entry): as the sequence (P35400 whole entry) above

Rattus norvegicus [31] = organism: Rattus norvegicus; assay: Ratio of pEC50 for antagonist activity against LSP4-202-induced rat mGlu7 S229A mutant assessed as decrease in LSP4-202 potency to pEC50 for LSP4-202-induced rat mGlu7 S229A mutant; conditions: filed as antagonist
[32] = Antagonist activity against LSP4-202-induced rat mGlu7 S237A mutant assessed as decrease in LSP4-202 potency by measuring LSP4-202 pEC50
[33] = target: T1, Metabotropic glutamate receptor 7; assay: Antagonist activity against rat mGlu7 activation transfected in HEK293 cells co-transfected with chimeric Gqi9 incubated for 24 hrs in presence of LSP4-2022 by IP-one HTRF assay; assay type: functional, cell-based; conditions: read-out: IC50
Method in brief: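 Inhibition curves were run with increasing inhibitor concentrations against IP1 production by 30 µM LSP4-2022. Rat mGlu7 was co-expressed with Gqα9 in HEK293 and assayed 24 h post-transfection with IP-One HTRF. IC50/pIC50 are means ± sem of independent experiments in triplicates. pIC50 compared to reference by unpaired t-test.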

[34] = Antagonist activity against LSP4-202-induced rat mGlu7 K233A mutant assessed as decrease in LSP4-202 potency by measuring LSP4-202 pEC50
Rattus norvegicus [35] = organism: Rattus norvegicus; assay: Ratio of pEC50 for antagonist activity against LSP4-202 induced wild type rat mGlu7 assessed as decrease in LSP4-202 potency by measuring LSP4-202 pEC50 at 3 uM to pEC50 for LSP4-202-induced wild type rat mGlu7
Rattus norvegicus [36] = organism: Rattus norvegicus; assay: Ratio of pEC50 for antagonist activity at LSP4-202-induced rat mGlu7 K233D mutant assessed as decrease in LSP4-202 potency to pEC50 for LSP4-202-induced rat mGlu7 K233D mutant; conditions: filed as antagonist
[37] = target: Metabotropic glutamate receptor 7 (Rattus norvegicus) (UniProt P35400); assay: Non-competitive antagonist activity against rat mGlu7 receptor assessed as decrease in L-AP4 effect at 1 to 100 uM; conditions: filed as antagonist, dose 1-100 µM
Rattus norvegicus [38] = organism: Rattus norvegicus; assay: Ratio of pEC50 for antagonist activity against LSP4-202-induced rat mGlu7 K233A mutant assessed as decrease in LSP4-202 potency to pEC50 for LSP4-202-induced rat mGlu7 K233A mutant; conditions: filed as antagonist
Rattus norvegicus [39] = organism: Rattus norvegicus; assay: Ratio of pEC50 for antagonist activity against LSP4-202-induced rat mGlu7 S237A mutant assessed as decrease in LSP4-202 potency to pEC50 for LSP4-202-induced rat mGlu7 S237A mutant; conditions: filed as antagonist
[40] = Antagonist activity against LSP4-202-induced rat mGlu7 […] mutant assessed as decrease in LSP4-202 potency by measuring LSP4-202 pEC50 at 100 uM
Rattus norvegicus [41] = organism: Rattus norvegicus; assay: Ratio of pEC50 for antagonist activity against LSP4-202 induced wild type rat mGlu7 assessed as decrease in LSP4-202 potency by measuring LSP4-202 pEC50 at 10 uM to pEC50 for LSP4-202-induced wild type rat mGlu7
[42] = Antagonist activity against LSP4-202-induced rat mGlu7 […] mutant assessed as decrease in LSP4-202 potency by measuring LSP4-202 pEC50 at 10 uM
Rattus norvegicus [43] = organism: Rattus norvegicus; assay: Ratio of pEC50 for antagonist activity against LSP4-202 induced rat mGlu7 S229A mutant assessed as decrease in LSP4-202 potency by measuring LSP4-202 pEC50 at 30 uM to pEC50 for LSP4-202-induced rat mGlu7 S229A mutant
Rattus norvegicus [44] = organism: Rattus norvegicus; assay: Ratio of pEC50 for antagonist activity against LSP4-202 induced rat mGlu7 S229A mutant assessed as decrease in LSP4-202 potency by measuring LSP4-202 pEC50 at 100 uM to pEC50 for LSP4-202-induced rat mGlu7 S229A mutant
Rattus norvegicus [45] = organism: Rattus norvegicus; assay: Ratio of pEC50 for antagonist activity against LSP4-202-induced rat mGlu7 K233S mutant assessed as decrease in LSP4-202 potency to pEC50 for LSP4-202-induced rat mGlu7 K233S mutant; conditions: filed as antagonist
Rattus norvegicus [46] = organism: Rattus norvegicus; assay: Ratio of pEC50 for antagonist activity against LSP4-202 induced rat mGlu7 S229A mutant assessed as decrease in LSP4-202 potency by measuring LSP4-202 pEC50 at 10 uM to pEC50 for LSP4-202-induced rat mGlu7 S229A mutant
Rattus norvegicus [47] = organism: Rattus norvegicus; assay: Ratio of pEC50 for antagonist activity against LSP4-202-induced wild type rat mGlu7 assessed as decrease in LSP4-202 potency to pEC50 for LSP4-202-induced wild type rat mGlu7; conditions: filed as antagonist
[48] = target: T1, Metabotropic glutamate receptor 7; assay: Inhibition of [3H] -LY341495 binding to rat mGlu7 expressed in CHO cell membrane incubated for 30 mins in presence of LY341495 by liquid scintillation analysis; assay type: cell membranes
[49] = Antagonist activity against LSP4-202-induced rat mGlu7 K233D mutant assessed as decrease in LSP4-202 potency by measuring LSP4-202 pEC50
[50] = Antagonist activity at LSP4-202-induced rat mGlu7 K233S mutant assessed as decrease in LSP4-202 potency by measuring LSP4-202 pEC50
Rattus norvegicus [51] = organism: Rattus norvegicus; assay: Ratio of pEC50 for antagonist activity against LSP4-202 induced wild type rat mGlu7 assessed as decrease in LSP4-202 potency by measuring LSP4-202 pEC50 at 1 uM to pEC50 for LSP4-202-induced wild type rat mGlu7
Rattus norvegicus [52] = organism: Rattus norvegicus; assay: Ratio of pEC50 for antagonist activity against LSP4-202-induced rat mGlu7 activation transfected in HEK293 cells co-transfected with chimeric Gqi9 assessed as decrease in LSP4-202 potency to pEC50 for LSP4-202-induced rat mGlu7 activation transfected in HEK293 cells co-transfected with chimeric Gqi9; assay type: cell-based; method in brief: as §1

N[C@@H](CCP(=O)(O)C(O)c1ccc(OCC(=O)O)cc1)C(=O)O (stereo not given in full)
EC50 [1]: 7 µM
EC50 [2]: 3.68 µM
EC50 [3]: 18.3 µM
pEC50 [3]: 4.74
EC50 [4]: 0.833 µM
EC50 [5]: 18.2 µM
EC50 [6]: 155 µM
pEC50 [6]: 3.83
EC50 [7]: 32 µM
EC50 [8]: 19.5 µM
EC50 [9]: 2.18 µM
EC50 [10]: 87.7 µM
pEC50 [10]: 4.06
EC50 [11]: 178 µM
EC50 [12]: 2.56 µM
EC50 [13]: 9.07 µM
EC50 [14]: > 1000 µM
EC50 [15]: 4.91 µM
EC50 [16]: 47 µM
EC50 [17]: 21.2 µM
EC50 [18]: 18.5 µM
EC50 [19]: 49.3 µM
EC50 [20]: > 300 µM
EC50 [21]: 13.9 µM
EC50 [22]: 26.2 µM
EC50 [23]: 40.9 µM
pEC50 [23]: 4.39
EC50 [24]: 0.024 µM
EC50 [25]: 14.5 µM
pEC50 [25]: 4.96
EC50 [26]: > 300 µM

O=c1c(Oc2ccc(I)cc2)coc2cc(O)ccc12
pEC50 [27]: 4.99
Ratio (Rattus norvegicus [28]): 0.83
EC50 [29]: 49.5 µM
pEC50 [29]: 4.32
Emax [30]: 96.4%
Ratio (Rattus norvegicus [31]): 1.02
pEC50 [32]: 3.7
IC50 [33]: 4.33 µM
pEC50 [34]: 3.58
Ratio (Rattus norvegicus [35]): 0.94
Ratio (Rattus norvegicus [36]): 0.93
Activity [37]: Active
Ratio (Rattus norvegicus [38]): 0.88
Ratio (Rattus norvegicus [39]): 0.78
EC50 [40]: 10.9 µM
pEC50 [40]: 4.99
Ratio (Rattus norvegicus [41]): 0.91
EC50 [42]: 25 µM
pEC50 [42]: 4.6
Ratio (Rattus norvegicus [43]): 0.9
Ratio (Rattus norvegicus [44]): 1
Ratio (Rattus norvegicus [45]): 0.88
Ratio (Rattus norvegicus [46]): 0.96
Ratio (Rattus norvegicus [47]): 0.83
IC50 [48]: 0.08 µM
pEC50 [49]: 3.56
pEC50 [50]: 4.25
Ratio (Rattus norvegicus [51]): 0.96
Ratio (Rattus norvegicus [52]): 0.82
